The list is not random: actives were taken first. Their share in the collection is about 2.1%.
ZTA counter: ZTA (EBV) inhibition in EBNA-1 counter-screen | ZTA-DNA binding, fluorescence polarization | 320,000 compounds, 0.15% hits | inhibition, % at 11 µM | P03206; in the data active = inhibition above about 33%
eIF4H FP inh: inhibitors of RNA binding by human eIF4H; inhibition, % at 35 µM; AID 2012; 290,000 compounds, 0.94% hits; Q15056; eIF4H fluorescence polarization binding assay;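 note: calls also rest on retests at 20 µM and on dose response follow-up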
HCV NS3 hel inh: inhibitors of Hepatitis C virus NS3 helicase; NS3 helicase DNA unwinding, Cy5 molecular beacon fluorescence; inhibition, % at 10.9 µM; 290,000 compounds, 0.56% hits; AID 1800;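 active = inhibition above the mean of all tested compounds plus 3 SD, set per campaign, cut at about 35% in these data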;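 note: 0% = DMSO wells and 100% = thioflavine S control wells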
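Test system: hepatitis C virus NS3 helicase domain fragment enzyme. Also added: annealed dual-labelled DNA beacon duplex, ATP-started. Timing: 60 min unwinding reaction at 25 °C after ATP addition. Technique: Cy5 fluorescence. Measure: % inhibition of unwinding.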
EBNA-1 inhibitor: blocks EBNA-1 binding to DNA | EBNA-1 DNA binding, fluorescence polarization | 300,000 compounds, 0.34% hits | inhibition, % at 14.8 µM; in the data active = inhibition above about 28%
PABP1 MLLE inh: blocks PAM2 peptide binding to the PABP1 MLLE domain. AID 588489. inhibition, % at 20 µM. P11940. 360,000 compounds, 0.36% hits. GST-MLLE / FITC-PAM2 fluorescence polarization; in the data active = inhibition above about 35%, passing the limit was not always enough;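 note: plate controls were DMSO wells with GST-MLLE for no effect and wells lacking GST-MLLE protein for full effect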
Target sequence (P11940 whole entry, looked up, the tested form may be a part): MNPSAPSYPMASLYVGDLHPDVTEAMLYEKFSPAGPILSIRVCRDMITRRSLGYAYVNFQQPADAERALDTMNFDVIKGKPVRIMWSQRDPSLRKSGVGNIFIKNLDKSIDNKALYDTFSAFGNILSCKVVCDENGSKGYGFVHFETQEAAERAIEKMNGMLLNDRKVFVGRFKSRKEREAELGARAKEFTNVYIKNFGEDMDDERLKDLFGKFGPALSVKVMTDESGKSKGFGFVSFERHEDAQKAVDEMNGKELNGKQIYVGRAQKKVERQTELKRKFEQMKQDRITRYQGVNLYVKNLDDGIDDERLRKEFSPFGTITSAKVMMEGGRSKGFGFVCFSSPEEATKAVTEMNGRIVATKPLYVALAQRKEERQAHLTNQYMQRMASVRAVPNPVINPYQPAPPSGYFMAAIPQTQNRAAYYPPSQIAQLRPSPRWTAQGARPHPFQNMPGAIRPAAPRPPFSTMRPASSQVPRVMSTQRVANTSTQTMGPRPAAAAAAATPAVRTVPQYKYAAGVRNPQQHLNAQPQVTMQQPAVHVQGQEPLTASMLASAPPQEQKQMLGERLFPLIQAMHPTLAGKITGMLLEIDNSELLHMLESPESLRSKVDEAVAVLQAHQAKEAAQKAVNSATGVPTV
PABP FP inh: blocks human PABP binding to poly(A) RNA; P11940; 290,000 compounds, 1% hits; inhibition, % at 35 µM; fluorescence polarization;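 note: calls also rest on retests at 20 µM and on dose response follow-up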
The depositor's hits bear a star; ? = inconclusive; . = no result shown; + = active, no number; ! = repeats disagree. Unless noted, the rule behind the calls is not given here.

SMILES | ZTA counter | eIF4H FP inh | HCV NS3 hel inh | EBNA-1 inhibitor | PABP1 MLLE inh | PABP FP inh
CCCNC(=O)c1onc(CSc2ccc(F)cc2)c1C(=O)NCCC | 13 | 0 | . | 9 | 0 | -6
CCCCN1C(=O)C(CC(=O)NCCCN(C)C)CC(C(=O)N(CC)CC)=C1C (stereo not given) | . | . | . | . | 1 | .
CCOC(=O)C(C)Sc1nc(=O)n2ccccc2n1 (stereo not given) | 2 | 12 | -10 | 2 | 5 | 11
Cc1ccc(-n2c(SCc3cc(=O)n4ccsc4n3)nnc2-c2cccnc2)c(C)c1 | 14 | 60* | 11 | -3 | -47 | 8
Cn1c(=O)oc2cc(S(=O)(=O)NCc3cccnc3)ccc21 | -10 | 65 | -4 | -4 | 2 | 24*
CCOC(=O)c1cc2c(=O)n3ccccc3nc2n(Cc2ccco2)c1=NC(=O)c1ccccc1OCC | 10 | 90* | 14 | 7 | -1 | -6
Cc1ccccc1Nc1nnc(SCC(=O)NC(=O)Nc2ccc3c(c2)OCCO3)s1 | 0 | -6 | 13 | 12 | . | 2
Cc1ccc(C(=O)COC(=O)CN2C(=O)C3CC=CCC3C2=O)cc1C (stereo not given) | . | . | . | . | 6 | .
COc1cc2c(cc1OC)CN(C(=O)Cn1ccccc1=O)CC2 | 1 | 79* | 27 | -3 | -1 | 37
O=c1[nH]c(=S)[nH]cc1Oc1ccc(Cl)cc1Cl | . | 10 | 10 | . | 46* | 10
CC1CCN(CCCNC(=O)c2coc3nc4ccccc4nc23)CC1 | -1 | -2 | 3 | -10 | 2 | 11
Cc1cc(C)c(O)c(NC(=S)NC(=O)Cc2ccccc2)c1 | 19 | -7 | -8 | 3 | 42* | 11
N#C/C(=C\c1ccc[nH]1)C(=O)Nc1ccccc1[N+](=O)[O-] | -1 | 79* | 0 | -3 | -17 | 57*
Cc1cc(C)c2c(N)c(C(=O)NCC3CCCCC3)sc2n1 | -12 | 0 | -2 | -1 | 40* | 14
CN1CCN(c2ccc(-c3cccc(NC(=O)COc4ccc(Cl)cc4)c3)nn2)CC1 | 12 | . | . | 2 | -1 | .
COc1ccccc1/C=N/NC(=O)C(=O)Nc1ccccc1OC(F)(F)C(F)F | -20 | 6 | 1 | -2 | 10 | -3
Cc1ccc(S(=O)(=O)NCC2CCC(C(=O)NCc3ccc4c(c3)OCO4)CC2)cc1 (stereo not given) | 16 | -4 | -2 | -1 | -5 | 8
COC(C(=O)Nc1ccnn1C1CCN(Cc2ccccn2)CC1)c1ccccc1 (stereo not given) | -8 | 2 | -7 | -5 | 3 | -6
CNC(=O)C(=O)Nc1cc2c3c(c1)C(C)C(=O)N3CCC2 (stereo not given) | -5 | -9 | 0 | -3 | -3 | -4
Cc1nccc2oc(=O)c(NC(=O)c3ccc(Cl)cc3)cc12 | 1 | -10 | 5 | -2 | 0 | -2
Cc1sc2ncnc(N3CCN(CCOc4ccc(Cl)cc4)CC3)c2c1C | -11 | 4 | -11 | 6 | -15 | -12
COc1cc(-c2nnc(SCC(=O)c3cc(C)n(CC4CCCO4)c3C)o2)cc(OC)c1OC (stereo not given) | -7 | 70* | 2 | 2 | -90 | 107*
CCOc1ccc(C(=O)COC(=O)C2COc3ccccc3O2)cc1 (stereo not given) | -13 | . | . | . | -7 | .
Cc1ccc(C(=O)Nc2nc(C)c(C(=O)N(C)C)s2)o1 | 12 | -8 | 2 | -4 | -7 | 8
O=C(O)c1ccc(Cl)c(NC(=S)NC(=O)c2ccccc2[N+](=O)[O-])c1 | 1 | -1 | 5 | 11 | 47* | 5
SMILES | ZTA counter | eIF4H FP inh | HCV NS3 hel inh | EBNA-1 inhibitor | PABP1 MLLE inh | PABP FP inh
CCN(CC(=O)N1CCCC1)S(=O)(=O)c1ccccc1 | . | 72* | -17 | . | 2 | 62*
COc1ccc(-c2nnc(CSc3ncnc4sc5c(c34)CCC5)o2)cc1OC | . | 53* | . | . | 5 | 6.7*
COc1ccc(/C=N/NC(=O)c2c([N+](=O)[O-])c(C)nn2C)cc1 | -4 | -1 | 1 | -4 | -1 | 4
COc1cnc(SCC(=O)O)[nH]c1=O | -7 | 7 | -4 | -4 | 22 | 82*
COC(=O)CCCC1=CC2=CC(=O)C(C)(OC(=O)c3cccs3)C(=O)C2=CN1CCCOC(C)C (stereo not given) | 2 | 61 | . | -6 | 13 | 29*
O=C(NC1CCNCC1)C1CCCCC1 | -12 | -15 | -3 | -3 | -12 | 8
O=C(NCC(c1ccco1)N1CCCC1)c1sc2ccccc2c1Cl (stereo not given) | 0 | 85* | -11 | 4 | -6 | 84*
CCOc1ccc(C(=S)NC2CCCCC2)cc1OCC | -1 | -8 | -12 | -6 | 31 | -1
CCC(=O)OC1(C)C(=O)C=C2C=C(c3ccsc3)OC=C2C1=O (stereo not given) | 12 | 93* | . | 0 | -28 | 51*
COc1cccc(=O)c2c(C)n(-c3cc(C)cc(C)c3)c(C)c12 | 4 | -1 | 33 | 0 | -1 | 9
N#Cc1ccc(-c2cccnc2)nc1SCC(=O)Nc1sc2c(c1C#N)CCC2 | 14 | 2 | 1 | 9 | -20 | -8
CCc1c(O)nc(SCc2nc3ccccc3c(=O)[nH]2)[nH]c1=O | 2 | + | 5 | 2 | 39* | 54*
CNc1ccccc1C(C)(C)c1cc(-c2ccc(F)cc2)no1 | -5 | -11 | -7 | 0 | 5 | -4
CCCCOc1ccc(N2C(=O)C(C)CNC2=S)cc1 (stereo not given) | . | . | . | . | 52* | .
C[n+]1ccccc1/C=C/c1ccccc1Cl | . | 79* | -2 | . | -94 | 90*
CCN(CC)CCCNC(=O)c1oc2ccc3c(c2c1C)C(O)CC(C)(C)O3 (stereo not given) | . | -3 | 2 | . | -1 | -7
COCc1nnc(NC(=O)CCCCCN2C(=O)c3ccccc3C2=O)s1 | -9 | -2 | 2 | 2 | 2 | -2
CC1CCN(c2ccccc2NC(=S)NC(=O)c2ccco2)CC1 | -1 | . | 1 | -20 | 46* | .
COc1ccc(NS(=O)(=O)c2ccc(O)c(NC(=O)c3ccc(S(=O)(=O)N4CCCC4)cc3)c2)cc1 | -5 | -5 | -10 | -11 | 13 | -19
CC1CCN(C(=S)c2ccc([N+](=O)[O-])cc2)CC1 | -6 | 3 | -1 | 12 | 44* | 21
c1ccc(-c2csc(NC3=NCCCCC3)n2)cc1 | 3 | 2.5* | -8 | 0 | -7 | 64*
O=C(N/N=C/c1ccc(O)c(O)c1)N/N=C/c1ccc(O)c(O)c1 | . | 56* | 25 | . | -8 | 42
COCCCNc1nc2nonc2nc1N1CCN(Cc2cccc(C)c2)CC1 | 2 | ? | 8 | -3 | -6 | ?
O=C(Nc1ccc(F)cc1)C(NC1CCCCC1)c1ccccc1 (stereo not given) | 0 | 2.7* | -8 | 4 | -2 | 56*
O=C(O)Cn1c2ccccc2c2n[nH]c(=S)nc21 | 1 | 13 | 18 | 1 | 43* | 15
O=C(Nc1cccc(Cl)c1)c1cc(N=Nc2ccc([N+](=O)[O-])cc2Cl)ccc1O | -8 | 81 | 26 | -3 | -5 | 5.7*
CCCCC(=O)Nc1nnc(SCC(=O)NC2CCCC2)s1 | 15 | -9 | -17 | 9 | 6 | -1

Screening results as filed in PubChem.
